High-throughput results (PubChem)
Rin1-Abl PPI inh – blocks binding of human Rin1 to Abl | P00519+Q13671 | TR-FRET Rin1/Abl binding, biochemical | inhibition, % at 7.35 µM | 360,000 compounds, 0.4% hits | AID 588664; in the data active = inhibition above about 5%, passing the limit was not always enough
Target sequence (P00519 whole entry, looked up): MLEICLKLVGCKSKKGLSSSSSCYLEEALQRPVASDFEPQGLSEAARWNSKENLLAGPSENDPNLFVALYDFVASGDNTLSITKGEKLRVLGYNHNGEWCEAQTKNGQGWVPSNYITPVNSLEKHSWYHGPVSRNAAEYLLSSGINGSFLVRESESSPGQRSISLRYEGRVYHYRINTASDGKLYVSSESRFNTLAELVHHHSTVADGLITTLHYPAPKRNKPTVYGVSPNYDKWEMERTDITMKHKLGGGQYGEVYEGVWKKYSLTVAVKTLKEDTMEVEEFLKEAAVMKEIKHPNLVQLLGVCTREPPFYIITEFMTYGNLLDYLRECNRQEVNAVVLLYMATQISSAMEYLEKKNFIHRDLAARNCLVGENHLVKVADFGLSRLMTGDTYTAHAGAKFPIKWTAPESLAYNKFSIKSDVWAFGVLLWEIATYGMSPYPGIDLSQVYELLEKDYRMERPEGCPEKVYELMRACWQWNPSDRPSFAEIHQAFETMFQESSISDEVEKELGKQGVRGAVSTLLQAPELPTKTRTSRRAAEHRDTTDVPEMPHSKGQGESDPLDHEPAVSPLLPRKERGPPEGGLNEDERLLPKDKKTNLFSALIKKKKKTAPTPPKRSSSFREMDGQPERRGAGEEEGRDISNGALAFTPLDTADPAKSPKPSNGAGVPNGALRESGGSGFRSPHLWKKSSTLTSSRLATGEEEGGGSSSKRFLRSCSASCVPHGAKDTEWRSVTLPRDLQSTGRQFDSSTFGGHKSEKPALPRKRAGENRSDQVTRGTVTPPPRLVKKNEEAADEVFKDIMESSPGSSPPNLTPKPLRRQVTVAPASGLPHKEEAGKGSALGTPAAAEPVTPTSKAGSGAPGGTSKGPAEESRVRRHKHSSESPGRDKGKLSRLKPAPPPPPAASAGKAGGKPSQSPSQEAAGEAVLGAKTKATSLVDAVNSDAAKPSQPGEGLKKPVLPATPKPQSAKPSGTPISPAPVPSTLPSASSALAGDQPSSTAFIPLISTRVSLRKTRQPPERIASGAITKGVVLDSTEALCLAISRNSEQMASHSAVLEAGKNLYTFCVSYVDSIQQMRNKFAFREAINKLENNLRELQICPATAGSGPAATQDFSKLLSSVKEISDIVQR
Target sequence (Q13671 whole entry, looked up): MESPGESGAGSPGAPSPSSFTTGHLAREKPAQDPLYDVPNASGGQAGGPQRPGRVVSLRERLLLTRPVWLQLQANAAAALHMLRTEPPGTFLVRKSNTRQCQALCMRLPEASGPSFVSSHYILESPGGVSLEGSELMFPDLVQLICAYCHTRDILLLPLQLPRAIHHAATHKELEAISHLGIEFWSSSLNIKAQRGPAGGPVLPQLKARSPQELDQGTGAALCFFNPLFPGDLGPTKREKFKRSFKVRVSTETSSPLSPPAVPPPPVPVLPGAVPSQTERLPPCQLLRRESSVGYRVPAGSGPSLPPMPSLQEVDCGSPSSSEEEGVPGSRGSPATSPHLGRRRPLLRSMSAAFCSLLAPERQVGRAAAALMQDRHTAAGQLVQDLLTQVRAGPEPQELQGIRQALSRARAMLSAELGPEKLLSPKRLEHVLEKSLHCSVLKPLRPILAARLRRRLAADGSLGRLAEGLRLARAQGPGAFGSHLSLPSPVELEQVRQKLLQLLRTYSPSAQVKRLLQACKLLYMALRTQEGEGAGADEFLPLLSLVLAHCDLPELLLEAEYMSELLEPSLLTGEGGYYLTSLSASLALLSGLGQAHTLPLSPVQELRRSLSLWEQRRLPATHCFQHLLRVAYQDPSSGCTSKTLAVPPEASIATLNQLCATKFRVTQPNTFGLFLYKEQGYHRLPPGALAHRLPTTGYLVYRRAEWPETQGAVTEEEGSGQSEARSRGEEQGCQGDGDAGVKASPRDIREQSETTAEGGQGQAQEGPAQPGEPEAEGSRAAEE
SUMO HTRF inh – SUMOylation inhibition | 290,000 compounds, 0.36% hits | AID 2006 | inhibition, % at 35 µM | P63279 | HTRF SUMOylation assay, SAE1/SAE2 + UBC9, in vitro; in the data active = inhibition above about 50%, passing the limit was not always enough; inconclusive = no clear call, values can overlap the other calls
PREPL inhibitor – inhibitors of human prolyl oligopeptidase-like enzyme PREPL; Q4J6C6; recombinant PREPL, fluorescence polarization activity-based probe; inhibition, % at 5.96 µM; 320,000 compounds, 0.68% hits
ALR H2O2 inh – human ALR oxidase inhibition via reduced H2O2; P55789; purified ALR, DTT oxidation, H2O2 HRP-luminol luminescence; inhibition, % (concentration not given with the values); 290,000 compounds, 3.8% hits; AID 485317;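 active = mean replicate inhibition above about 79%, with every replicate also reaching it, limit read from the data; inconclusive = only one of the two criteria met; inactive = mean below limit and not every replicate reaching it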
UBC13 polyUb – inhibitors of human UBC13 polyubiquitin chain formation. TR-FRET. inhibition, % at 20 µM. 330,000 compounds, 0.47% hits. AID 485273; in the data active = inhibition above about 45%, passing the limit was not always enough; inconclusive = no clear call, values can overlap the other calls
RBBP9 inhibitor – blocks human serine hydrolase RBBP9. 220,000 compounds, 0.2% hits. O75884. inhibition, % at 7.94 µM. recombinant RBBP9, FP-Rh probe fluorescence polarization. AID 1515;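 active = inhibition above the campaign mean of all tested compounds plus 3 SD, cut at about 14% in these data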
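Measured by: FP readout at 525/598 nm; material: recombinant human RBBP9; also added: Serine-hydrolase probe FP-Rh, 375 nM pre-mixing; medium: Tris buffer pH 8.0, NaCl, Pluronic; replication: one well per compound; doses: one concentration, 7.94 µM nominal, 0.794% DMSO; timing: preincubation 30 min plus labeling 45 min at 25 °C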
PREPL confirm – confirmation of human PREPL enzyme inhibitors | 2,000 compounds, 67% hits | inhibition, % at 5.96 µM | recombinant PREPL, fluorescence polarization activity probe | AID 2803 | shares compounds with PREPL inhibitor
Of the large screens only hits and unclear results are named; the others gave an inactive call (follow-up assays come after a bar, where shown). This is a sample that favours compounds with a hit; in the whole collection about 4.3% have one here. Rule as the data show it, unless noted: active = inhibition above about 43%; inactive = the rest.

O=c1cc(CN2CCCc3ccccc32)nc2sccn12	PREPL inhibitor 51 | PREPL confirm inactive
CCCCn1c(=O)[nH]c(=O)c2c1nc(-c1ccc(OCC)cc1)n2CC	none (no result: RBBP9 inhibitor)
Cc1[nH]c2ccc(C(=O)NCCCN3CCCCCC3)cc2c1C	PREPL inhibitor 46 (no result: RBBP9 inhibitor) | PREPL confirm inactive
Cc1ccc2nc(-c3sc4nc(C)cc(C)c4c3N)[nH]c2c1	PREPL inhibitor 73 | PREPL confirm inactive
COc1cc(NC(=O)C[n+]2ccc(C(=O)c3ccccc3)cc2)cc(OC)c1	PREPL inhibitor 49 (no result: SUMO HTRF inh, RBBP9 inhibitor) | PREPL confirm inactive
C/C(CC(=O)N1CCN(C=O)CC1)=N\NC(=O)c1ccc([N+](=O)[O-])cc1	none
CC1=C(C(=O)N2CCCCCC2)CC(CC(=O)NCc2cccs2)C(=O)N1Cc1ccccc1 (centres undefined)	none (no result: SUMO HTRF inh, PREPL inhibitor, ALR H2O2 inh, UBC13 polyUb, RBBP9 inhibitor)
Cc1ccc(S(=O)(=O)c2cc(OC(=O)c3ccco3)ccc2OC(=O)c2ccco2)cc1	PREPL inhibitor 86 | PREPL confirm 77
COc1cc(-c2nnc3sc(Cc4ccc(Cl)cc4)nn23)cc(OC)c1OC	PREPL inhibitor 54 (no result: SUMO HTRF inh, ALR H2O2 inh, RBBP9 inhibitor) | PREPL confirm 52
O=C(CNC(=O)c1ccccc1F)OCc1nc2ccccc2s1	none
O=C(c1ccccc1)c1ccc2nc(-c3ccco3)c(-c3ccco3)nc2c1	SUMO HTRF inh 95, PREPL inhibitor 62 | PREPL confirm 51
CCC1Oc2ccc(C)cc2N(CC(=O)NCCN2CCOCC2)C1=O (centres undefined)	none (no result: RBBP9 inhibitor)
CCn1c(O)c(C2=NCCCC2)c2ccccc21	none (no result: ALR H2O2 inh)
CCOC(=O)N1CCN(c2ncnc3nc[nH]c23)CC1	none
Cc1cc(C(=O)C[N+]2(C)CCOCC2)c(C)n1-c1ccc(Br)cc1	none
O=C(NCC1CCCO1)c1ccc2c(=O)n(-c3ccc(F)cc3)c(=S)[nH]c2c1 (centres undefined)	none
CCCn1cnc2cc(NCc3ccc(Br)cc3)ccc21	PREPL inhibitor 49 (no result: RBBP9 inhibitor) | PREPL confirm 46
N#Cc1nc(/C=C/c2ccccc2)oc1NCCCN1CCOCC1	PREPL inhibitor 47 | PREPL confirm inactive
CCOc1ccccc1CN1C(=O)NC2(CCCCCC2)C1=O	none (no result: RBBP9 inhibitor)
Cc1ccc(CNC(=O)c2ccc3c(=O)[nH]c4c(C(=O)NCC5CCCO5)sc(=S)n4c3c2)cc1 (centres undefined)	PREPL inhibitor 44 | PREPL confirm 46
N#Cc1c(NC(=O)CSc2ncn[nH]2)sc2c1CCCC2	none (no result: ALR H2O2 inh)
Cc1ccc(C)c(C(=O)OCC(=O)Nc2cccc(S(=O)(=O)NC3=NCCCCC3)c2)c1	PREPL inhibitor 46 | PREPL confirm inactive
CN(C)c1ccc(CNc2ccc3c(c2)ncn3C(C)(C)C)cc1	PREPL inhibitor 43, ALR H2O2 inh 93 (no result: RBBP9 inhibitor) | PREPL confirm inactive
O=C1CC2c3ccccc3C1C1C(=O)N(CCc3ccccc3)C(=O)C21 (centres undefined)	none
O=C(O)c1ccc(N/N=C/c2ccc(-c3cccc(Cl)c3)o2)cc1	PREPL inhibitor 57 (no result: ALR H2O2 inh) | PREPL confirm 55
Cc1ccc(C)c(Nc2cc(C)nc3ccccc23)c1	PREPL inhibitor 44 (no result: SUMO HTRF inh, ALR H2O2 inh, RBBP9 inhibitor) | PREPL confirm inactive
Nc1ccc2nc(CCCCCCCCc3nc4ccc(N)cc4[nH]3)[nH]c2c1	PREPL inhibitor 70, ALR H2O2 inh 96 | PREPL confirm inactive
C=CCn1c(=O)c(C(=O)Nc2ccccc2C(=O)OCC)c(O)c2ccccc21	none
CCOc1cc(/C=C(/C#N)c2nc3ccccc3[nH]2)ccc1Oc1ccc([N+](=O)[O-])cn1	none
Cc1ccccc1C1CC(c2ccc(F)cc2)Nc2nc(N)nn21 (centres undefined)	PREPL inhibitor 44 | PREPL confirm inactive
CCc1ccc(-c2cc(C)no2)cc1S(=O)(=O)N1CCN(C(=O)c2ccco2)CC1	none (no result: RBBP9 inhibitor)
CNC(=O)c1ccc(Nc2nnc(-c3ccc(C(N)=O)cc3)c3ccccc23)cc1	none (no result: RBBP9 inhibitor)
